Measurements gathered from unrelated publications.
Each line is one published result; the experiments were not run side by side.

CO[C@H]1/C=C/O[C@@]2(C)Oc3c(C)c(O)c4c(c3C2=O)C2=NC3(CCN(CC(C)C)CC3)NC2=C(NC(=O)/C(C)=C\C=C\[C@H](C)[C@H](O)[C@@H](C)[C@@H](O)[C@@H](C)[C@H](OC(C)=O)[C@@H]1C)C4=O
AUC(0-t) (female CD-1 mouse, plasma; oral, 10 mg/kg): 11200 ng·h/mL

NCc1ccc(-c2nn(Cc3ccncc3)c3ccccc23)o1
AUC(0-t) (male CD-1 mouse, plasma; oral, 10 mg/kg): 314 ng·h/mL

Cc1nc2ccc(OCc3ccc(C(F)(F)F)cc3)cc2[nH]1
AUC(0-t) (male BALB/c mouse, plasma; intravenous, 1 mg/kg): 3800 ng·h/mL

Cc1ccc(OCC(=O)N[C@@H](Cc2c[nH]c3ccccc23)C(=O)OC(C)C)cc1
AUC(0-t) (male Sprague-Dawley mouse, plasma; oral, 20 mg/kg): 3260 ng·h/mL

OCc1ccc(-c2nn(Cc3ccccc3)c3ccccc23)o1
AUC(0-t) (male CD-1 mouse, plasma; intraperitoneal, 30 mg/kg): 3370 ng·h/mL

CN(C)C(=O)c1cc2cnc(Nc3ccc(-c4ccc5c(=O)cc(N6CCOCC6)oc5c4)cc3)nc2n1C1CCCC1.Cl
AUC(0-t) (BALB/c mouse, plasma; oral, 20 mg/kg): 7480 ng·h/mL

Cc1ncsc1-c1ccc([C@H](CC(=O)N2CCN(c3ccc(C#Cc4ccc(C(=O)N5CCC(n6cc(-c7ccc8c(c7)CCN8C(=O)Cc7cccc(OC(F)(F)F)c7)c7c(N)ncnc76)CC5)cc4)cn3)CC2)NC(=O)[C@@H]2C[C@@H](O)CN2C(=O)[C@@H](NC(=O)C2(F)CC2)C(C)(C)C)cc1
AUC(0-t) (male C57BL/6 mouse, plasma; intravenous, 1 mg/kg): 7260 ng·h/mL

COC1=CC(c2ccc[nH]2)=N/C1=C\c1cc(Cc2ccc(OC(F)(F)F)cc2)c(C)[nH]1.Cl
AUC(0-t) (male CD-1 mouse, liver; oral, 40 mg/kg, single dose): 101000 ng·h/mL

Cc1ncsc1-c1ccc([C@H](C)NC(=O)[C@@H]2C[C@@H](O)CN2C(=O)[C@@H](NC(=O)CCc2ccc(C#Cc3ccc(C(=O)NCCCn4cc(-c5ccc6c(c5)CCN6C(=O)Cc5cccc(OC(F)(F)F)c5)c5c(N)ncnc54)cc3)cn2)C(C)(C)C)cc1
AUC(0-t) (male C57BL/6 mouse, plasma; intravenous, 1 mg/kg): 6600 ng·h/mL

Cc1ccc2c(c1)C(=O)[C@]1(O)CCN(c3ccc4nc(C)ccc4c3)C1=N2.Cl
AUC(0-t) (C57BL/6 mouse, plasma; subcutaneous, 2 mg/kg): 0.98 µM·h

Cc1cc(-c2ccnc3[nH]cc(F)c23)cc(F)c1[C@@]1(O)[C@H](C)CN(C(=O)CN)C[C@@H]1C
AUC(0-t) (male CD-1 mouse, plasma; intravenous, 1 mg/kg): 18400 ng·h/mL

COC1=CC(c2ccc[nH]2)=N/C1=C\c1[nH]c(Cc2ccc(OC(F)(F)F)cc2)cc1Cc1ccc(OC(F)(F)F)cc1
AUC(0-t) (male CD-1 mouse, plasma; oral, 40 mg/kg, single dose): 84100 ng·h/mL

C[C@@H](CN1CCC(n2c(=O)[nH]c3cc(Cl)ccc32)CC1)NC(=O)c1ccc2ccccc2c1
AUC(0-t) (male CD-1 mouse, brain; intravenous, 1 mg/kg, single dose): 0.302 ng·h/mL

Cc1ncsc1-c1ccc([C@H](C)NC(=O)[C@@H]2C[C@@H](O)CN2C(=O)[C@@H](NC(=O)CCCCCCCCC(=O)N2CCC(n3cc(-c4ccc5c(c4)CCN5C(=O)Cc4cccc(OC(F)(F)F)c4)c4c(N)ncnc43)CC2)C(C)(C)C)cc1
AUC(0-t) (male C57BL/6 mouse, plasma; intravenous, 1 mg/kg): 1240 ng·h/mL

OCc1nc2ccc(NCc3ccc(C(F)(F)F)cc3)cc2[nH]1
AUC(0-t) (male BALB/c mouse, plasma; intravenous, 1 mg/kg): 482 ng·h/mL

O=C1CCC(N2Cc3cc(C4CCN(Cc5ccccc5)CC4)ccc3C2=O)C(=O)N1 (stereo not drawn)
AUC(0-t) (male CD-1 mouse, plasma; intravenous, 1 mg/kg): 310 ng·h/mL

Cc1cc(-c2ccnc3[nH]cc(F)c23)cc(F)c1[C@@]1(O)[C@H](C)CN(C2CCS(=O)(=O)CC2)C[C@@H]1C
AUC(0-t) (male CD-1 mouse, plasma; intravenous, 1 mg/kg): 3020 ng·h/mL

NCc1ccc(-c2nn(Cc3ccccc3)c3ccccc23)o1
AUC(0-t) (male CD-1 mouse, plasma; oral, 10 mg/kg): 891 ng·h/mL
